Assay results: ChEMBL document CHEMBL4257585, “Structure-Activity Relationships of Photoswitchable Diarylethene-Based β-Hairpin Peptides as Membranolytic Antimicrobial and Anticancer Agents” (J Med Chem, 2018)
Values after ≈ are worked out from the molar mass of the structure shown.

Tests used:
[1] = Hemolytic activity against human RBC assessed as hemolysis after 30 mins by colorimetric method; assay type: ADME, cell-based, Erythrocyte; details: human red blood cells (erythrocytes)
Method in brief: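 Human erythrocytes washed twice in isotonic 172 mM Tris-HCl, pH 7.6; peptides dissolved in DMSO, diluted in buffer, two independent 10-step 2-fold series from 256 or 192 μg/mL. HC50 extrapolated as 50% hemolysis concentration.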

[2] = Therapeutic index, ratio of HC50 for human RBC to MIC for Bacillus subtilis DSM 347; assay type: toxicity; details: human red blood cells versus Bacillus subtilis DSM 347
Method in brief: (§1)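 Ratio of HC50 (RBC) to HeLa IC50 or to MIC against B. subtilis or E. coli; values measured in mg/mL and recalculated to μM, 2-fold dilution without curve fitting, accuracy within a factor of 2.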

Escherichia coli = test: Antimicrobial activity against Escherichia coli DSM 1103 after 22 hrs by resazurin dye based spectrophotometry; assay type: functional; details: DSM 1103, 22 h
Method in brief: (§2)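 2-fold broth microdilution in Mueller–Hinton medium; peptide stocks 1024 μg/mL in 50% ethanol. Exponential-phase cultures diluted to OD550 0.2, then 1:100 (B. subtilis) or 1:1000 (E. coli), giving 5 × 10^5 CFU/mL per well. Incubated 22 h, 37 °C, static; then resazurin (0.2 mg/mL solution) added for 2 h at 37 °C, read visually and spectrophotometrically. Tested in both photoforms.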

[3] = Selective ratio of HC50 for human RBC to IC50 for human HeLa cells; assay type: toxicity; details: human red blood cells versus HeLa cells; method in brief: as §1
Bacillus subtilis = test: Antimicrobial activity against Bacillus subtilis DSM 347 after 22 hrs by resazurin dye based spectrophotometry; assay type: functional; details: DSM 347, 22 h; method in brief: as §2
HeLa = test: Cytotoxicity against human HeLa cells assessed as reduction in cell viability after 24 hrs by MTT assay; assay type: functional, cell-based
Method in brief: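 HeLa cells seeded at about 5 × 10^4 cells/mL in DMEM with 10% FBS, 2 mM glutamine, gentamicin; 24 h adaptation (37 °C, 5% CO2), then 24 h peptide exposure. MTT 4 h, formazan in DMSO read at 570 nm. 2-fold series 256–0.5 (open) or 512–1 μg/mL (closed), four repetitions; IC50 extrapolated from killing curves. Closed form handled in dim light.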

[4] = Therapeutic index, ratio of HC50 for human RBC to MIC for Escherichia coli DSM 1103; assay type: toxicity; details: human red blood cells versus Escherichia coli DSM 1103; method in brief: as §1

Row | Structure (SMILES) | HC50 at 0.5 h [1] [µM] | selectivity ratio [2] | MIC (Escherichia coli) [µM] | selectivity ratio [3] | MIC (Bacillus subtilis) [µM] | IC50 (HeLa) [µM] | selectivity ratio [4]
1 | CC[C@H](C)[C@@H]1NC(=O)c2cc(c(C)s2)C2=C(CCC2)c2cc(sc2C)C(=O)[C@H]2CCCN2C(=O)[C@H]([C@@H](C)CC)NC(=O)[C@H](CCCN)NC(=O)[C@H](CC(C)C)NC(=O)[C@H](CC(C)C)N(C)C(=O)[C@@H](Cc2ccccc2)NC(=O)[C@H]([C@@H](C)CC)NC(=O)[C@H](CCCN)NC1=O | 3 | 1.5 | 96 (≈ 129 µg/mL) | 1 | 2 (≈ 2.68 µg/mL) | 3 | –
2 | Cc1sc2cc1C1=C(CCC1)c1cc(sc1C)C(=O)[C@H]1CCCN1C(=O)[C@H](C(C)C)NC(=O)[C@H](CCCN)NC(=O)[C@H]([C@H](O)C(C)C)NC(=O)[C@@H]1CCCN1C(=O)[C@@H](Cc1ccccc1)NC(=O)[C@H](C(C)C)NC(=O)[C@H](CCCN)NC(=O)[C@H]([C@H](O)C(C)C)NC2=O | 160 | 53.3 | 98 (≈ 129 µg/mL) | 2.6 | 3 (≈ 3.94 µg/mL) | 61 | 1.6
3 | CCCCN1C(=O)[C@@H](Cc2ccccc2)NC(=O)[C@H](CC(C)C)NC(=O)[C@H](CCCN)NC(=O)[C@H]([C@@H](C)CC)NC(=O)C2=CC3=C4CCCC4=C4C=C(S[C@]4(C)[C@@]3(C)S2)C(=O)[C@H]2CCCN2C(=O)[C@H](CC(C)C)NC(=O)[C@H](CCCN)NC(=O)[C@H]([C@@H](C)CC)NC(=O)[C@@H]1CC(C)C | 13 | 13 | 186 (≈ 257 µg/mL) | 1 | 1 (≈ 1.38 µg/mL) | 13 | 0.1
4 | CCCCN1C(=O)[C@@H](Cc2ccccc2)NC(=O)[C@H](CC(C)C)NC(=O)[C@H](CCCN)NC(=O)[C@H]([C@@H](C)CC)NC(=O)c2cc(c(C)s2)C2=C(CCC2)c2cc(sc2C)C(=O)[C@H]2CCCN2C(=O)[C@H](CC(C)C)NC(=O)[C@H](CCCN)NC(=O)[C@H]([C@@H](C)CC)NC(=O)[C@@H]1CC(C)C | 3 | 0.3 | 93 (≈ 128 µg/mL) | 0.8 | 12 (≈ 16.6 µg/mL) | 4 | –
5 | CC(C)[C@@H]1NC(=O)[C@H](CCCN)NC(=O)[C@H]([C@H](O)C(C)C)NC(=O)C2=CC3=C4CCCC4=C4C=C(S[C@]4(C)[C@@]3(C)S2)C(=O)[C@H]2CCCN2C(=O)[C@H](C(C)C)NC(=O)[C@H](CCCN)NC(=O)[C@H]([C@H](O)C(C)C)NC(=O)[C@@H]2CCCN2C(=O)[C@@H](Cc2ccccc2)NC1=O | 160 | 13.3 | 195 (≈ 256 µg/mL) | 0.5 | 12 (≈ 15.8 µg/mL) | 293 | 0.8
6 | Cc1sc2cc1C1=C(CCC1)c1cc(sc1C)C(=O)[C@H]1CCCN1C(=O)[C@H](Cc1ccc(O)cc1)NC(=O)[C@H](CCCN)NC(=O)[C@H](C(C)C)NC(=O)[C@@H]1CCCN1C(=O)[C@@H](Cc1ccccc1)NC(=O)[C@H](Cc1ccc(O)cc1)NC(=O)[C@H](CCCN)NC(=O)[C@H](C(C)C)NC2=O | 4 | 1 | 92 (≈ 127 µg/mL) | 0.2 | 4 (≈ 5.52 µg/mL) | 23 | –
7 | Cc1sc2cc1C1=C(CCC1)c1cc(sc1C)C(=O)[C@H]1CCCN1C(=O)[C@H](C(C)C)NC(=O)[C@H](CCCN)NC(=O)[C@H](C(C)C)NC(=O)[C@@H]1CCCN1C(=O)[C@@H](Cc1ccccc1)NC(=O)[C@H](C(C)C)NC(=O)[C@H](CCCN)NC(=O)[C@H]([C@H](O)C(C)C)NC2=O | 56 | 28 | 100 (≈ 128 µg/mL) | 2.2 | 2 (≈ 2.57 µg/mL) | 25 | 0.6
8 | CC(C)[C@@H]1NC(=O)[C@H](CCCN)NC(=O)[C@H]([C@H](O)C(C)C)NC(=O)C2=CC3=C4CCCC4=C4C=C(S[C@]4(C)[C@@]3(C)S2)C(=O)[C@H]2CCCN2C(=O)[C@H](C(C)C)NC(=O)[C@H](CCCN)NC(=O)[C@H](C(C)C)NC(=O)[C@@H]2CCCN2C(=O)[C@@H](Cc2ccccc2)NC1=O | 351 | 27 | 200 (≈ 257 µg/mL) | 1.2 | 13 (≈ 16.7 µg/mL) | 300 | 1.8
